In ChEMBL document CHEMBL1156864, “Boron-containing phenoxyacetanilide derivatives as hypoxia-inducible factor (HIF)-1alpha inhibitors” (Bioorg Med Chem Lett, 2010) one finds IC50 and GI50 data, which are given here for 13 compounds.

For orientation: IC50 means the point on the concentration scale where inhibition reaches its midpoint. As usually defined, the GI50 is the concentration that inhibits growth by half. Low values mean more potent growth inhibition, high ones less potent growth inhibition.

A value given as a limit tells only on which side of the number the result lay.

The target in experiment [1] is Hypoxia-inducible factor 1-alpha (Homo sapiens, UniProt Q16665). As to the kind of experiment: Inhibition of hypoxia-induced HIF1alpha activation in human HeLa cells after 12 hrs by HRE-luciferase reporter gene assay. Format: cell-based. An outline of the steps:
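HeLa cells stably carrying HRE(×5)-luciferase reporter, incubated 12 h with or without drug under hypoxic conditions. Supernatant removed, then luciferase assay. IC50 is concentration halving relative light units, read from semi-logarithmic dose–response plots; mean ± SD of triplicates.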
A general note: In a reporter assay the amount or activity of a reporter protein is the signal.

Another experiment concerns HeLa. Put plainly: Growth inhibition of human HeLa cells after 48 hrs by MTT assay. Format: functional. An outline of the steps:
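HeLa cells exposed 48 h under normoxia to 100 nM–100 μM compound; viable cells measured by MTT. GI50 read from semi-logarithmic dose–response plots; mean ± SD of triplicate samples.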
Background: Formazan colour is commonly taken as a measure of viable cells.

Chain of Hypoxia-inducible factor 1-alpha (Q16665 whole entry): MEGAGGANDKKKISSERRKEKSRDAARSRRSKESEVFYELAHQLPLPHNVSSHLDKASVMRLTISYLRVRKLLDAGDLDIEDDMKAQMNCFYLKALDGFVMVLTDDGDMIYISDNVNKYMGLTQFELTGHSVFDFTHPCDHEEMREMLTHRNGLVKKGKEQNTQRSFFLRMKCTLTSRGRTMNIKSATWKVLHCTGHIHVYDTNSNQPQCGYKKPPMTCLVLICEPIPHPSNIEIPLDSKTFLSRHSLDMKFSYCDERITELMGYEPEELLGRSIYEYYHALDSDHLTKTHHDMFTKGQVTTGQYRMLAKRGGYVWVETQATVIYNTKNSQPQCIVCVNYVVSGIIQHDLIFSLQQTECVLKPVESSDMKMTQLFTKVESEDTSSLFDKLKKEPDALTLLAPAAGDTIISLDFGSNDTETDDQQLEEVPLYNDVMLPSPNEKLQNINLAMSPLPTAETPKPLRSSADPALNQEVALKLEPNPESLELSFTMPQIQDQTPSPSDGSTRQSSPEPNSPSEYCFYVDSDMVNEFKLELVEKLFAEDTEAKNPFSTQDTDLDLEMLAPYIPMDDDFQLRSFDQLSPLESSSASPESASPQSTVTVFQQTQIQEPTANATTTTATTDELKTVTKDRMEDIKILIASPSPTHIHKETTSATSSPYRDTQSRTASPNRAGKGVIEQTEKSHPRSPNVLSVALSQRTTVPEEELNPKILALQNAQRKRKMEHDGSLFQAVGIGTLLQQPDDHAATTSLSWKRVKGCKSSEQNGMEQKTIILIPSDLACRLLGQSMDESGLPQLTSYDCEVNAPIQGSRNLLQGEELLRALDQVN

`O=C(COc1ccc(C23CC4CC(CC(C4)C2)C3)cc1)Nc1cc(C(=O)O)ccc1O` gave a half-inhibitory concentration (IC50) in experiment [1] of 3.1 µM. This compound also came in with a GI50 in the experiment with HeLa of 51.6 µM.

`O=C(COc1ccc(-c2ccccc2)cc1)Nc1cc(B(O)O)ccc1O` had an IC50 in experiment [1] of more than 100 µM. Further, growth with HeLa was halved (GI50) at 85.9 µM.

Compound `O=C(COc1ccc(C2CCCCC2)cc1)Nc1cc(B(O)O)ccc1O` yielded an IC50 in experiment [1] of 84.8 µM. For the same compound, halving of growth with HeLa (GI50) required 29.2 µM.

Turning to `Cc1ccc(OCC(=O)Nc2cc(B(O)O)ccc2O)cc1`, in experiment [1], the IC50 was more than 100 µM. Moreover, growth in the experiment on HeLa was halved (GI50) at 25.7 µM.

The compound `CC(C)(C)c1ccc(OCC(=O)Nc2cc(B(O)O)ccc2O)cc1` displayed an IC50 in experiment [1] of 40.3 µM. In the experiment on HeLa, this compound gave a 50% growth inhibitory concentration (GI50) of 21.3 µM.

In experiment [1], `CCc1ccc(OCC(=O)Nc2cc(B(O)O)ccc2O)cc1` registered an IC50 of more than 100 µM. Also, the GI50 in the experiment on HeLa worked out at 14.9 µM.

In the case of `CC1(C)OB(c2ccc(O)c(NC(=O)COc3ccc(-c4ccccc4)cc3)c2)OC1(C)C`, in experiment [1], the IC50 is more than 100 µM. Also, the 50% growth inhibitory concentration (GI50) in the experiment with HeLa is 5.8 µM.

In turn, `CC1(C)OB(c2ccc(O)c(NC(=O)COc3ccc(C4CCCCC4)cc3)c2)OC1(C)C` showed an IC50 in experiment [1] of 70.4 µM. For the same compound, the concentration for 50% growth inhibition (GI50) in the experiment on HeLa was 13.4 µM.

In the case of `O=C(COc1ccc(C23CC4CC(CC(C4)C2)C3)cc1)Nc1cc(B(O)O)ccc1O`, half-maximal inhibition in experiment [1] (IC50) required 4.6 µM. In the experiment on HeLa, this compound yielded a GI50 of 15.2 µM.

In the case of `CC1(C)OB(c2ccc(O)c(NC(=O)COc3ccc(C45CC6CC(CC(C6)C4)C5)cc3)c2)OC1(C)C`, in experiment [1], the midpoint of inhibition, the IC50, lay at 3.1 µM. Also, the 50% growth inhibitory concentration (GI50) with HeLa worked out at 16 µM.

In experiment [1], `Cc1ccc(OCC(=O)Nc2cc(B3OC(C)(C)C(C)(C)O3)ccc2O)cc1` returned an IC50 of 90.6 µM. In addition, the 50% growth inhibitory concentration (GI50) with HeLa worked out at 17.7 µM.

For the compound `CCc1ccc(OCC(=O)Nc2cc(B3OC(C)(C)C(C)(C)O3)ccc2O)cc1`, in experiment [1], half-maximal inhibition (IC50) required 91.8 µM. This compound registered a GI50 in the experiment on HeLa of 8.6 µM.

As to `CC(C)(C)c1ccc(OCC(=O)Nc2cc(B3OC(C)(C)C(C)(C)O3)ccc2O)cc1`, the IC50 in experiment [1] amounted to 35.3 µM. Besides, in the experiment with HeLa, the GI50 came out at 12.1 µM.
